High-throughput results: PubChem BioAssay, Sanford-Burnham Center for Chemical Genomics
In the library only some 1.5% were active in any assay of this set; here they are far more common.
CXCR6 inh – CXCR6 receptor inhibitors, primary screen, cell-based, beta-arrestin, luminescence, CHO-K1 PathHunter, 1536-well; C-X-C chemokine receptor type 6 (Homo sapiens), O00574; inhibition, % at 20 µM; hit rate 0.36% among 360,000; AID 602244, 2012; in the data active means inhibition above about 34%, passing the limit was not always enough;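 further: antagonist mode with CXCL16 agonist at 10 nM final; 0% = 10 nM CXCL16 with DMSO and 100% = unstimulated wells without agonist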
APJ ag – agonists of human apelin receptor APJ, primary screen, CHO-K1 cells, PathHunter beta-arrestin, luminescence; 0% DMSO wells, 100% apelin; P35414; activation, % at 20 µM; hit rate 0.11% among 330,000;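 active means activation more than six SD over the plate average, tested at 20 µM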;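 further: 0% = DMSO alone and 100% = apelin-13 at 10 nM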
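assay system = CHO-K1 APJ beta-arrestin complementation cell line | input = cell density 1000 per well | dosing = compound 20 µM once, DMSO 1% | timing = compound 90 min 25 °C, reagent 1 h | measured by = luminescence from split beta-galactosidase complementation, Galacton Star/Emerald II substrate | read-out basis = APJ agonist activity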
APJ antagonist – antagonists of human apelin receptor APJ, primary screen, CHO-K1 cells, beta-arrestin complementation, luminescence; P35414; hit rate 0.32% among 330,000; inhibition, % at 20 µM;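 active means inhibition above about 40% at 20 µM, limit read from the data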;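 further: cells challenged with 10 nM apelin-13 agonist together with compound; plate controls were apelin-13 plus DMSO wells for no effect and DMSO wells lacking apelin-13 for full effect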
CCR6 antag – CCR6 receptor antagonists, primary screen, cell-based, CHO-K1, luminescence, beta-arrestin, uHTS | inhibition, % at 20 µM | C-C chemokine receptor type 6 (Homo sapiens), P51684 | hit rate 0.49% among 340,000 | CHO-K1 CCR6 PathHunter beta-arrestin, CCL20-stimulated;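 active means compounds whose inhibition of the agonist-driven luminescence signal at 20 µM reaches about 50%, limit read from the data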;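 further: cells stimulated with CCL20 at 14 nM final; plate controls were DMSO with CCL20 for no effect and DMSO without agonist for full effect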
Target sequence (P51684 whole entry, looked up): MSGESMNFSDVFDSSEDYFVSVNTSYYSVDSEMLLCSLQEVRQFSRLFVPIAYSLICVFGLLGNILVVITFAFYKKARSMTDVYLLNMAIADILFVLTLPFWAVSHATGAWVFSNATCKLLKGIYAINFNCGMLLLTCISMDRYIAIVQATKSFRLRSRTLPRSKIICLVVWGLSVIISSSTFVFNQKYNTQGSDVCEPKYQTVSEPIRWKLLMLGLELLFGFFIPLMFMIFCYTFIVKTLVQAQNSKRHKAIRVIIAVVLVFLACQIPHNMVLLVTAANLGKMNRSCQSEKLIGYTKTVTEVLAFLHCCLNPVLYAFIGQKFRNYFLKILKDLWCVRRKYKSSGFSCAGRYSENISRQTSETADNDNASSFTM
EBI2 antag – EBI2 receptor antagonists, beta-arrestin recruitment, primary screen, cell-based, luminescence, 7a,25-OHC stimulation, uHTS | G-protein coupled receptor 183 (Homo sapiens), P32249 | 7a,25-OHC stimulated | inhibition, % at 5 µM | hit rate 0.81% among 360,000 | AID 651636, 2012; in the data active means inhibition above about 38%;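 further: enzyme fragment complementation signal reports receptor beta-arrestin coupling in cells; 0% = agonist plus DMSO wells and 100% = wells without agonist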
* hit, by the source's call.

What do the screens show for `CN1/C(=C\C=C\C2=[N+](C)c3ccc4ccccc4c3C2(C)C)C(C)(C)c2ccccc21`?
APJ ag: -5; APJ antagonist: 43*

What do the screens show for `COCCCn1c(N)c(C(=O)OCCOC)c2nc3ccccc3nc21`?
CXCR6 inh: -5; APJ ag: -9; APJ antagonist: 10; CCR6 antag: 13; EBI2 antag: 13

How did O=c1c2ccccc2nc(-c2ccccc2)n1-c1ccccc1 do in these assays?
CXCR6 inh: -8; APJ ag: -1; APJ antagonist: 16; CCR6 antag: 1; EBI2 antag: -8

How did CN(C)c1ccc(/C=C/C=C2/C(=O)NC(=O)N(c3ccccc3)C2=O)cc1 do in these assays?
CXCR6 inh: 46*; CCR6 antag: 66*; EBI2 antag: 27

Results for CCN1/C(=C/C=C/C2=[N+](CC)c3ccccc3C2(C)C)C(C)(C)c2ccccc21 ?
CXCR6 inh: 56*; EBI2 antag: 16

Results for C=C(C)Cn1c(=O)n(CC2CS2)c2ccccc21 (configuration not stated) ?
CXCR6 inh: -22; APJ ag: -3; APJ antagonist: 4; CCR6 antag: 2; EBI2 antag: -5

What do the screens show for `CC(C)OCCCNC(=O)c1c(N)n(Cc2cccs2)c2nc3ccccc3nc12`?
CXCR6 inh: -1; APJ ag: -5; APJ antagonist: 21; CCR6 antag: -11; EBI2 antag: 71*

Results for O=C1NC(=O)C(=Cc2ccc(-c3ccc(Cl)cc3)o2)C(=O)N1 ?
CXCR6 inh: 50*; APJ ag: 24; APJ antagonist: -2; CCR6 antag: 71*; EBI2 antag: 21

Results for O=C1NC(=O)N(CCc2ccc(F)cc2)C(=O)/C1=C\C=C\c1ccccc1 ?
CXCR6 inh: -7; CCR6 antag: -24; EBI2 antag: 48*

Results for CN1CC(C(=O)c2ccc(Cl)cc2)C(c2ccccc2F)C1 (configuration not stated) ?
CXCR6 inh: 8; APJ ag: -4; APJ antagonist: 7; CCR6 antag: 13; EBI2 antag: 8

Results for COC(=O)C1=C(c2ccc(-c3ccccc3)c(F)c2)C[C@@H]2CC[C@H]1N2C(=O)N1CCC(O)CC1 ?
CXCR6 inh: -2; APJ ag: -4; APJ antagonist: 5; CCR6 antag: 9; EBI2 antag: 1

How did C=CCN1C(=O)NC(=O)/C(=C/C=C/c2ccccc2)C1=O do in these assays?
CXCR6 inh: -23; CCR6 antag: 1; EBI2 antag: 3

Results for O=C1NC(=O)C(=Cc2ccc(-c3ccc(S(=O)(=O)N4CCOCC4)cc3)o2)C(=O)N1 ?
CXCR6 inh: 5; APJ ag: 9; APJ antagonist: -8; CCR6 antag: -4; EBI2 antag: -3

Results for CC12CCCCC1N(O)CN2O (configuration not stated) ?
CXCR6 inh: 5; APJ ag: -1; APJ antagonist: 18; CCR6 antag: 60*; EBI2 antag: 4

What do the screens show for `CCCCN1C(=O)NC(=O)/C(=C/c2cnc(SC)nc2)C1=O`?
CXCR6 inh: 2; APJ ag: -3; APJ antagonist: 13; CCR6 antag: -12; EBI2 antag: -7

What do the screens show for `CN1C(=O)C(=Cc2ccc(N3CCOCC3)o2)C(=O)N(C)C1=S`?
CXCR6 inh: 3; APJ ag: -5; APJ antagonist: 42*; CCR6 antag: 57*; EBI2 antag: 2

How did O=C(O)CN1C(=O)CN=C(c2ccccn2)c2cc(Cl)ccc21 do in these assays?
CXCR6 inh: -8; APJ ag: 0; APJ antagonist: 10; CCR6 antag: 3; EBI2 antag: -9

What do the screens show for `CCCNC(=O)N1[C@H]2CC[C@@H]1C(C(=O)OC)=C(c1cc3ccccc3s1)C2`?
CXCR6 inh: 8; APJ ag: 3; APJ antagonist: -64; CCR6 antag: 8; EBI2 antag: -8

Results for CC(C)c1ccc(-n2c(O)c(C=NC(CCS(C)=O)C(=O)O)c(=O)[nH]c2=S)cc1 (configuration not stated) ?
CXCR6 inh: -9; APJ ag: -5; APJ antagonist: 0; CCR6 antag: 14; EBI2 antag: 6

How did CC(N)C(=O)c1ccco1 (configuration not stated) do in these assays?
CXCR6 inh: 7; APJ ag: 2; APJ antagonist: -5; CCR6 antag: 30; EBI2 antag: -4

What do the screens show for `O=C1C(=O)c2cccc3cccc1c23`?
CXCR6 inh: 44*; APJ ag: -13; APJ antagonist: 63*; CCR6 antag: 67*; EBI2 antag: 57*

How did ON1C2CCCCC2N(O)C1c1ccccc1F (configuration not stated) do in these assays?
CXCR6 inh: 24; APJ ag: -8; APJ antagonist: 24; CCR6 antag: 80*; EBI2 antag: -13

What do the screens show for `COC(=O)C1CN(C#N)N(c2ccc(Cl)cc2)C12c1ccccc1-c1ccccc12` (configuration not stated)?
CXCR6 inh: 23; APJ ag: 2; APJ antagonist: 21; CCR6 antag: 32; EBI2 antag: 53*

How did O=C1C=CC(=O)C=C1 do in these assays?
CXCR6 inh: -4; APJ ag: -1; APJ antagonist: -2; CCR6 antag: 79*; EBI2 antag: -9

What do the screens show for `CC1=Nc2ccccc2/C1=C/c1c(O)[nH]c(=O)[nH]c1=O`?
CXCR6 inh: 8; APJ ag: -3; APJ antagonist: 13; CCR6 antag: -2; EBI2 antag: -1

How did O=C(N/N=C\C1C(=O)NC(=S)N(c2ccccc2)C1=O)c1ccc(O)cc1 (configuration not stated) do in these assays?
CXCR6 inh: 4; APJ ag: -6; APJ antagonist: -9; CCR6 antag: 62*; EBI2 antag: -10

How did CCN(c1ccc(C(O)(C(=O)OC)C(F)(F)F)cc1)S(=O)(=O)c1ccc(C)cc1 (configuration not stated) do in these assays?
CXCR6 inh: 2; APJ ag: -2; APJ antagonist: 4; CCR6 antag: 19; EBI2 antag: 9

What do the screens show for `COC(=O)C1=C(c2c(C)noc2C)C[C@@H]2CC[C@H]1N2C(=O)N1CCCC1`?
CXCR6 inh: 4; APJ ag: -3; APJ antagonist: -2; CCR6 antag: 1; EBI2 antag: -8

Results for COC(=O)C1=C(c2ccc(-c3ccccc3)c(F)c2)C[C@@H]2CC[C@H]1N2C(=O)N1CCC(C)CC1 ?
CXCR6 inh: 41*; APJ ag: -4; APJ antagonist: 14; CCR6 antag: 28; EBI2 antag: 33
